High-throughput results as filed in PubChem BioAssay.
PostGolgi ctrl: growth of the yeast control strain, post-Golgi counter-screen; 5% of 98,000 active; inhibition, % at 10 µM; AID 738; efflux-deficient yeast background strain, growth absorbance A615, 16 h
PLK1 kinase inh: blocks human PLK1 kinase activity; recombinant PLK1 kinase, TR-FRET peptide phosphorylation; 0.53% of 97,000 active; AID 619; inhibition, % at 10 µM;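 active = inhibition of 50% or more in the single-concentration screen; inactive = inhibition below 50%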
EphB4 ephrin blk: antagonists of human EphB4-ephrin-B2 interaction. P54760. EphB4 LBD / TNYL-RAW-Alexa532 peptide, fluorescence polarization. inhibition, % at 7 µM. 0.15% of 97,000 active;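 active = inhibition above the screen-wide mean inhibition plus 3 SD, cut at about 15% in these data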
HIV Rev-RRE inh: disrupts HIV-1 Rev binding to RRE RNA; inhibition, % at 8 µM; P05866; Rev peptide-RRE RNA binding, FRET; 0.79% of 97,000 active;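 active = inhibition above the screen-wide mean plus 3 SD, cut at about 35% in these data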
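Test system: Cy5-tagged RRE RNA duplex with fluorescein-tagged Rev peptide; Probe or stimulus: labelled Rev peptide; Schedule: 5 min preincubation and 15 min binding, 25 °C; Signal: FRET fluorescence readout; Evaluation: % inhibition from 671/540 nm acceptor-to-donor ratio, scaled between controls; Control set: DMSO and neomycin B.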
Plk1 PBD FP: blocks phosphopeptide binding to human Plk1 polo box domain. P53350. Plk1 PBD phosphopeptide binding, fluorescence polarization. inhibition, %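 (tested at about 20 µM)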. 0.13% of 97,000 active. AID 693; in the data active = inhibition above about 34%, passing the limit was not always enough
PostGolgi yeast: growth inhibition of a yeast mutant, post-Golgi transport screen | post-Golgi transport phenotypic cell assay | inhibition, % at 10 µM | 0.9% of 98,000 active | AID 739;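 note: yeast cells grown in 1536-well plates; yeast grown about 18 h at 30C before absorbance read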
Of the large screens only hits and unclear results are named; the others gave an inactive call; [ ] = another dose, or the depositor's remark. Shown are actives, neighbours in structure and some others; about 6.4% of the full set was active somewhere. Cut-off read from the data, not from the text of the source, unless noted: active = inhibition above about 30%; inactive = the rest.

O=C(Nc1cc(Cl)ccc1O)C1CCCO1 (centres undefined)	PostGolgi ctrl 37.7
Nn1c(SCC(=O)NC2CCCc3ccccc32)nnc1-c1cccs1 (centres undefined)	none
COc1cc2c(cc1OC)CN(C(=O)CCCN1C(=O)c3ccccc3C1=O)CC2	none
COc1ccc(Cl)cc1NC(=O)Nc1cccc([N+](=O)[O-])c1C	PostGolgi ctrl 41.8
CCN(CC)C(=O)C(=O)N/N=C/c1ccc(Br)cc1	none
CCOC(=O)CC1C(=O)NCCN1S(=O)(=O)c1ccc(Cl)cc1Cl (centres undefined)	none
O=C(Nc1cccc(C(F)(F)F)c1)N(Cc1ccc(Cl)cc1)CC(O)C(F)(F)F (centres undefined)	PostGolgi ctrl 51
COc1ccccc1-c1c(C)nn2c(N3CCCCCC3)cc(C)nc12	PostGolgi ctrl 31.1
CCOc1ccc(C(CC(=O)O)NC(=O)C23CC4CC(CC(C4)C2)C3)cc1 (centres undefined)	none (no result: PLK1 kinase inh, EphB4 ephrin blk, HIV Rev-RRE inh, Plk1 PBD FP)
Cc1ccc(S(=O)(=O)Cc2ccc(C(=O)NCc3ccc4c(c3)OCO4)o2)cc1	PostGolgi ctrl 33.7
NC(=O)CS(=O)(=O)c1nc2ccccc2n1CC(=O)N1CCCCC1	none
Cc1cc(-c2ccccc2)n(-c2ccc(C(=O)N3CCN(c4ncccn4)CC3)cc2)n1	PostGolgi ctrl 61.1
COc1ccc(C(C)=O)c(Oc2nc(CN3CCOCC3)nc3scc(-c4cccs4)c23)c1	PostGolgi ctrl 42.2
COc1ccc2cc(CCNC(=O)c3ccc4c(c3)OCO4)c(=O)[nH]c2c1	PostGolgi ctrl 30.3 (no result: PLK1 kinase inh, EphB4 ephrin blk, HIV Rev-RRE inh, Plk1 PBD FP)
O=[N+]([O-])c1ccc(OC/C=C2\Oc3ccc([N+](=O)[O-])cc3C2N2CCOCC2)cc1 (centres undefined)	PostGolgi ctrl 35.2
CCOC(=O)c1[nH]c2ccc(OC)cc2c1NC(=O)CCN1CCc2ccccc2C1	PostGolgi ctrl 32
c1ccc(NCc2nc(-c3ccccc3)no2)cc1	PostGolgi ctrl 31.9
O=C(CCCOc1ccc(Cl)cc1Cl)N1CCCc2ccccc21	PostGolgi ctrl 48
COC(=O)c1cn(N(C)c2ncc(C(F)(F)F)cc2Cl)c(=O)c2ccccc12	none
O=C(Nc1ccccc1C(=O)N1CCOCC1)c1ccncc1	EphB4 ephrin blk 15.5
Cc1cccc(N2CCN(c3nc4ccccc4n4cnnc34)CC2)c1C	PostGolgi ctrl 36.9
COc1ccc(C)cc1NC(=O)CN1CCN(S(=O)(=O)c2ccc(F)cc2)CC1	PostGolgi ctrl 31.4
COc1ccc(C(=O)OCCNC(=O)c2c(Cl)nc3ccccn23)cc1	PostGolgi ctrl 36
COc1ccccc1-n1cc(C(=O)NCC(=O)N2CCN(c3ccccc3)CC2)c2ccccc2c1=O	none
C/C(CC(=O)Nc1cccc2c1CCCC2)=N\NC(=O)c1ccccc1N	PostGolgi ctrl 32.0
COc1ccc(N2CCN(S(=O)(=O)c3ccc4c(c3)CCCC4)CC2)c([N+](=O)[O-])c1	none
CCOc1cc(CNCc2ccncc2)cc(Br)c1OCc1ccccc1F	none
O=C(NCc1ccc2[nH]c3c(c2c1)CCCC3)N1CCOCC1	PostGolgi ctrl 30.1, HIV Rev-RRE inh 38.8
COc1ccc(-c2c(C)nn(-c3ccccc3)c2N)cc1	PostGolgi ctrl 38.0
CCN(CC)c1ccc(-c2nn3c(-c4ccccc4OC)nnc3s2)cc1	PostGolgi ctrl 42.5
CC1=CC(=NOC(=O)/C=C/c2ccccc2)C=C(C)C1=O	none
CCCNC(=O)c1ccccc1NC(=O)CN(c1ccccc1OCC)S(C)(=O)=O	none
COC(=O)c1[nH]c2ccc(Cl)cc2c1NC(=O)CN1CCc2cc(OC)c(OC)cc2C1	PostGolgi ctrl 31
CN(C)CCNc1c2c(c(C#N)c3nc4ccccc4n13)CCCC2	none
O=C(Cn1c(=O)n(-c2ccccc2)c(=O)n1CC(=O)N1CCCCC1)N1CCCCC1	none
Nc1nonc1C(=O)NCCNS(=O)(=O)c1ccc(Br)cc1	none
COc1ccccc1-n1c(SCC(=O)NC(C)(C)C)nc(O)cc1=O	none
O=C(CN1CCC(O)(c2ccccc2F)CC1)NCCc1c[nH]c2ccccc12	none
CCOC(=O)c1ccc(COC(=O)c2nonc2N)cc1	none
Clc1ccc(C2=CC(c3ccco3)n3ncnc3N2)cc1 (centres undefined)	HIV Rev-RRE inh 122.3[fluorescence artefact?]
O=C1Nc2ccccc2C(O)(C(=O)NCc2ccc3c(c2)OCO3)N1c1ccc(Cl)c(Cl)c1 (centres undefined)	none
Cc1ccc(-c2cc(-c3ccccc3[N+](=O)[O-])[nH]n2)c(O)c1	PostGolgi ctrl 41.0
NC(=O)/C(=C/c1ccco1)NC(=O)/C=C/c1ccccc1	none
